How the values were obtained:
[1] = Half life in human liver microsomes; format: ADME, microsome
Summary of the method: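 Compounds were incubated with human liver microsomes. Half-life = ln(2)/slope, where the slope is ln(% detected) plotted against time, using the mean of at least 3 independent experiments.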

Chikungunya virus [2] = assay: Antiviral activity against wild type Chikungunya virus IMT infected in HEK293T cells assessed as reduction in virus infection after 24 hrs by FITC immunofluorescence-based single cell quantification high content screening assay; format: functional; settings: HEK-293T
[3] = Cytotoxicity against HEK293T cells assessed as reduction in cell viability after 24 hrs by CellTiter-Glo luminescent assay; format: cell-based, HEK-293T; settings: human
Summary of the method: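 HEK 293T cell viability was measured by CellTiter-Glo luminescence after 24 h exposure to serial dilutions. Data were normalized to untreated cells (100%) and reagent background (0%). CC50, the concentration reducing viability by 50%, came from a five-parameter asymmetric fit.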

[4] = Selectivity index, ratio of CC50 for HEK293T cells to EC50 for full length Gaussia princeps Gluc-tagged Chikungunya virus IMT; format: toxicity; settings: human, read-out: Ratio CC50/EC50
Chikungunya virus [5] = assay: Antiviral activity against full length Gaussia princeps Gluc-tagged Chikungunya virus IMT infected in HEK293T cells assessed as reduction in virus infection after 24 hrs by Gaussia luciferase reporter gene assay; format: functional, cell-based; settings: HEK-293T
[6] = Cytotoxicity against human BJ cells assessed as reduction in cell viability after 24 hrs by CellTiter-Glo luminescent assay; format: cell-based
Summary of the method: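 BJ human fibroblast viability was measured by CellTiter-Glo luminescence after 24 h exposure to serial dilutions. Data were normalized to untreated cells (100%) and reagent background (0%). CC50 came from a five-parameter asymmetric fit.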

Chikungunya virus [7] = assay: Antiviral activity against full length gluc-tagged Chikungunya virus IMT infected in human BJ cells assessed as reduction in virus infection after 24 hrs by gaussia luciferase reporter gene assay; format: functional, cell-based
Chikungunya virus [8] = assay: Antiviral activity against full length gluc-tagged Chikungunya virus 2013 Caribbean CNR20235 infected in HEK293T cells assessed as reduction in virus infection after 24 hrs by gaussia luciferase reporter gene assay; format: functional, cell-based; settings: 2013 Caribbean CNR20235, HEK-293T
Chikungunya virus [9] = assay: Antiviral activity against full length gluc-tagged Chikungunya virus 2008 Singapore SGP11 infected in HEK293T cells assessed as reduction in virus infection after 24 hrs by gaussia luciferase reporter gene assay; format: functional, cell-based; settings: 2008 Singapore SGP11, HEK-293T

| SMILES | half-life [1] [min] | EC50 (Chikungunya virus [2]) [µM] | CC50 at 24 h [3] [µM] | selectivity ratio [4] | EC50 (Chikungunya virus [5]) [µM] | CC50 at 24 h [6] [µM] | EC50 (Chikungunya virus [7]) [µM] | EC50 (Chikungunya virus [8]) [µM] | EC50 (Chikungunya virus [9]) [µM] |
| --- | --- | --- | --- | --- | --- | --- | --- | --- | --- |
| CCCNC(=O)[C@H]1[C@@H]2CCC[C@H]1CN(C(=O)c1cc3sc(Br)cc3n1Cc1ccc(OC)cc1)C2 | 3.62 | 14.8 | > 100 | > 14 | 6.98 |  |  |  |  |
| CCCCC(=O)C1CCN(C(=O)c2cc3sccc3n2Cc2ccc(OC)cc2)CC1 | 6.3 |  |  |  |  |  |  |  |  |
| CCCNC(=O)[C@@H]1C[C@H]2CCC[C@@H](C1)[C@@H]2NC(=O)c1cc2sc(-c3ccccc3)nc2n1Cc1ccc(OC)cc1 | 27.2 | > 25 | > 100 | > 19 | 5.32 |  |  |  |  |
| CCCNC(=O)C1CCN(C(=O)c2cc3ncsc3n2Cc2ccc(OC)cc2)CC1 | 32.6 | 14 | 42.7 | 4.5 | 9.39 |  |  |  |  |
| CCCNC(=O)[C@@H]1CCCN1C(=O)c1cc2sc(Br)cc2n1Cc1ccc(OC)cc1 | 18.2 |  | 72.4 | 3.4 | 21.2 |  |  |  |  |
| CCCNC(=O)C1CCN(C(=O)c2ccc(Br)n2Cc2ccc(OC)cc2)CC1 | 7.32 |  | > 100 | > 6 | 16.8 |  |  |  |  |
| CCCNC(=O)[C@@H]1C[C@H]2CCC[C@@H](C1)[C@H]2NC(=O)c1cc2sc(Br)cc2n1Cc1ccc(OC)cc1 |  |  | > 100 |  | > 100 |  |  |  |  |
| CCCNC(=O)C1CC12CCN(C(=O)c1cc3sc(-c4ccccc4)nc3n1Cc1ccc(OC)cc1)CC2 (stereo not given) | 41.8 | 14.1 | > 100 | > 13 | 7.7 |  |  |  |  |
| CCCNC(=O)[C@H]1[C@@H]2CCC[C@H]1CN(C(=O)c1cc3sc(-c4ccccc4)nc3n1Cc1ccc(OC)cc1)C2 | 35.1 | 12.5 | > 100 | > 10 | 9.64 |  |  |  |  |
| CCCNC(=O)[C@H]1[C@@H]2CCC[C@H]1CN(C(=O)c1cc3sc(Br)nc3n1Cc1ccc(OC)cc1)C2 | 2.89 |  | 57.5 | 4.3 | 13.4 |  |  |  |  |
| CCCNC(=O)C1CCN(C(=O)c2cc3[nH]ccc3n2Cc2ccc(OC)cc2)CC1 | 23.1 |  | > 100 | > 8.8 | 11.4 |  |  |  |  |
| CCCNC(=O)[C@@H]1C[C@H]2CCC[C@@H](C1)[C@@H]2NC(=O)c1cc2sc(Br)cc2n1Cc1ccc(OC)cc1 | 45.1 |  | > 100 | > 7.1 | 14 |  |  |  |  |
| CCCNC(=O)C1CN(C(=O)c2cc3sc(Br)cc3n2Cc2ccc(OC)cc2)C1 | 7.73 |  | > 100 | > 7.4 | 13.6 |  |  |  |  |
| [2H]C([2H])(c1ccc(OC)cc1)n1c(C(=O)N2CCC(C(=O)NC([2H])(C([2H])([2H])[2H])C([2H])([2H])[2H])CC2)cc2sc(Br)cc21 | 3.8 | 2 | > 100 | > 58 | 1.72 |  |  |  |  |
| CCCNC(=O)C1CCN(C(=O)c2cc(Br)cn2Cc2ccc(OC)cc2)CC1 | 2.17 |  | 55 | 2.6 | 21.4 |  |  |  |  |
| CCCNC(=O)C1CCN(C(=O)c2cc3sccc3n2Cc2ccc(OC)cc2)CC1 | 10.6 |  |  | 2.7 | 7 |  |  |  |  |
| CCCNC(=O)C1CCN(C(=O)c2cc3oc(Br)cc3n2Cc2ccc(OC)cc2)CC1 | 9.5 | 1.86 | 21.9 | 11 | 1.93 |  |  |  |  |
| CCCNC(=O)C1CC12CN(C(=O)c1cc3sc(Br)cc3n1Cc1ccc(OC)cc1)C2 (stereo not given) | 19.5 |  | > 100 | > 5 | 20.2 |  |  |  |  |
| CCCNC(=O)C1CCN(C(=O)c2cc3ccsc3n2Cc2ccc(OC)cc2)CC1 | 4.08 | 6.5 | 23.4 | 2.6 | 8.86 |  |  |  |  |
| CCCNC(=O)[C@H]1CC[C@@H](NC(=O)c2cc3sc(Br)cc3n2Cc2ccc(OC)cc2)CC1 |  |  | > 100 |  | > 100 |  |  |  |  |
| CCCNC(=O)[C@H]1CC[C@H](NC(=O)c2cc3sc(Br)cc3n2Cc2ccc(OC)cc2)CC1 | 3.97 |  | > 100 | > 7 | 14.3 |  |  |  |  |
| CCCNC(=O)C1CCN(C(=O)c2cc3scnc3n2Cc2ccc(OC)cc2)CC1 | 27.7 | 4.72 | 19.1 | 4.2 | 4.56 |  |  |  |  |

| SMILES | half-life [1] [min] | EC50 (Chikungunya virus [2]) [µM] | CC50 at 24 h [3] [µM] | selectivity ratio [4] | EC50 (Chikungunya virus [5]) [µM] | CC50 at 24 h [6] [µM] | EC50 (Chikungunya virus [7]) [µM] | EC50 (Chikungunya virus [8]) [µM] | EC50 (Chikungunya virus [9]) [µM] |
| --- | --- | --- | --- | --- | --- | --- | --- | --- | --- |
| CCCNC(=O)C1CCN(C(=O)c2cc3cc(Br)ccc3n2Cc2ccc(OC)cc2)CC1 | 3.94 |  | > 100 |  | > 100 |  |  |  |  |
| CCCNC(=O)[C@@H]1[C@@H]2CCC[C@H]1CN(C(=O)c1cc3sc(Br)cc3n1Cc1ccc(OC)cc1)C2 |  |  | > 100 | > 7.9 | 12.6 |  |  |  |  |
| CCCNC(=O)C1CCN(C(=O)c2cc3nc(Br)sc3n2Cc2ccc(OC)cc2)CC1 | 22.1 | 3.87 | 46.8 | 21 | 2.22 |  |  |  |  |
| [2H]C([2H])(c1ccc(OC)cc1)n1c(C(=O)N2CCC(C(=O)NCCC)CC2)cc2sc(Br)cc21 | 3.53 | 2.06 | > 100 | > 49 | 2.03 |  |  |  |  |
| COc1ccc(Cn2c(C(=O)N3CCC(C(=O)NC(C)C)CC3)cc3sc(Br)cc32)cc1 | 3.76 | 2.47 | > 100 | > 51 | 1.95 |  |  |  |  |
| CCCNC(=O)C1CCN(C(=O)c2cc3sc(C#N)cc3n2Cc2ccc(OC)cc2)CC1 | 11.2 |  |  |  |  |  |  |  |  |
| CCCNC(=O)C1CC12CCN(C(=O)c1cc3sc(Br)cc3n1Cc1ccc(OC)cc1)CC2 (stereo not given) | 5.83 | 15.7 | > 100 | > 11 | 9.35 |  |  |  |  |
| CCCNC(=O)C1CCN(C(=O)c2cc3sc(Br)nc3n2Cc2ccc(OC)cc2)CC1 | 2.99 | 2.96 | 36.7 | 35 | 1.06 |  |  |  |  |
| CCCNC(=O)C1CCN(C(=O)c2cc3sc(C)cc3n2Cc2ccc(OC)cc2)CC1 | 2.69 |  |  |  |  |  |  |  |  |
| CCCNC(=O)C1CCN(C(=O)c2cc3sccc3n2Cc2ccc(Cl)cc2)CC1 | 10.3 |  |  |  |  |  |  |  |  |
| NC(=O)c1ncn([C@@H]2O[C@H](CO)[C@@H](O)[C@H]2O)n1 [RIBAVIRIN] |  |  | > 100 |  | 16.2 | > 100 | 9.71 | 1.97 | 1.89 |
| CCCNC(=O)C1CC12CCN(C(=O)c1cc3sc(Br)nc3n1Cc1ccc(OC)cc1)CC2 (stereo not given) | 4.97 | > 25 | 81.3 | 9.9 | 8.21 |  |  |  |  |
| CCCNC(=O)C1CCN(C(=O)c2cc3occc3n2Cc2ccc(OC)cc2)CC1 | 2.74 | 5.24 | 37.2 | 6.2 | 6 |  |  |  |  |
| CCCNC(=O)C1CCN(C(=O)c2cc3sc(-c4ccccc4F)cc3n2Cc2ccc(OC)cc2)CC1 | 35.5 |  |  |  |  |  |  |  |  |
| CCCNC(=O)[C@@H]1C[C@H]2CCC[C@@H](C1)[C@@H]2NC(=O)c1cc2scnc2n1Cc1ccc(OC)cc1 | 44.6 |  | > 25 | > 2.2 | 11.4 |  |  |  |  |
| CCCNC(=O)C1CCN(C(=O)c2cccn2Cc2ccc(OC)cc2)CC1 | 6.71 |  | > 100 | > 3.9 | 25.7 |  |  |  |  |
| CCCNC(=O)C1CCN(C(=O)c2cc3cc(Br)sc3n2Cc2ccc(OC)cc2)CC1 | 7.61 |  | > 100 | > 7.3 | 13.6 |  |  |  |  |
| CCCNC(=O)C1CCN(C(=O)c2cc3ccccc3n2Cc2ccc(OC)cc2)CC1 | 2.66 | 8.26 | 26 | 3.3 | 7.86 |  |  |  |  |
| CCCNC(=O)C1CCN(C(=O)c2cc3sc(Br)cc3n2Cc2ccc(OC)cc2)CC1 | 2.91 |  | > 100 | > 32 | 3.1 |  |  |  |  |
| CCCNC(=O)C1CCN(C(=O)c2cc3sc(-c4ccccc4)nc3n2Cc2ccc(OC)cc2)CC1 | 40.8 | 5.63 | 22.9 | 7.6 | 3.02 |  |  |  |  |
| CCCNC(=O)C1CCN(C(=O)c2cc3[nH]cnc3n2Cc2ccc(OC)cc2)CC1 | 76.2 |  | > 100 | > 2.3 | 42.8 |  |  |  |  |
| [2H]C([2H])([2H])C([2H])(NC(=O)C1CCN(C(=O)c2cc3sc(Br)cc3n2Cc2ccc(OC)cc2)CC1)C([2H])([2H])[2H] | 5.33 | 1.63 | > 100 | > 65 | 1.55 |  |  |  |  |

From ChEMBL document CHEMBL4007509, “Structural Optimizations of Thieno[3,2-b]pyrrole Derivatives for the Development of Metabolically Stable Inhibitors of Chikungunya Virus” (J Med Chem, 2017)
